Measurements pooled from the literature.
Compare with care: the assays were run in different laboratories.
ABL1 Q252H non-phosphorylated: Tyrosine-protein kinase ABL1, non-phosphorylated (ABL1, Homo sapiens, UniProt P00519, Q252H)
ABL1 F317I phosphorylated: Tyrosine-protein kinase ABL1, phosphorylated (ABL1, Homo sapiens, UniProt P00519, F317I)
ABL1 F317L: Tyrosine-protein kinase ABL1 (ABL1, Homo sapiens, UniProt P00519, F317L)
ABL1 F317L phosphorylated: Tyrosine-protein kinase ABL1, phosphorylated (ABL1, Homo sapiens, UniProt P00519, F317L)
ABL1 Q252H phosphorylated: Tyrosine-protein kinase ABL1, phosphorylated (ABL1, Homo sapiens, UniProt P00519, Q252H)
ABL1 F317L non-phosphorylated: Tyrosine-protein kinase ABL1, non-phosphorylated (ABL1, Homo sapiens, UniProt P00519, F317L)
ABL1 E255K phosphorylated: Tyrosine-protein kinase ABL1, phosphorylated (ABL1, Homo sapiens, UniProt P00519, E255K)
ABL1 T315I phosphorylated: Tyrosine-protein kinase ABL1, phosphorylated (ABL1, Homo sapiens, UniProt P00519, T315I)

SMILES | target | test | conditions | remaining binding
O=C(NCC1CCOCC1)c1n[nH]cc1NC(=O)c1c(F)cccc1F | ABL1 Q252H non-phosphorylated | binding, competition with immobilised ligand | 1 µM | 82%
CO[C@@H](C)c1c(Nc2ccc([C@H](N(C)C(=O)C3CCS(=O)(=O)CC3)C(F)(F)F)cc2)cnc2cc(Cl)nn12 | ABL1 F317I phosphorylated | binding | 1 µM | 100%
O=C(NCCCN1CCOCC1)c1ccc(Nc2nccc(-c3cc4ccccc4s3)n2)cc1 | Tyrosine-protein kinase ABL1, phosphorylated (ABL1, Homo sapiens, UniProt P00519, Y253F) | binding, competition with immobilised ligand | 1 µM | 44%
CN(c1nccc(-c2cnn3ncccc23)n1)C1CC1 | ABL1 F317L | binding | 1 µM | 100%
C=CC(=O)N1CCC(C(=O)NCC(=O)N2CCN(c3nc(-c4cnc(N)nc4C(F)F)nc(N4CCOCC4)n3)CC2)CC1 | ABL1 F317L phosphorylated | binding, competition with immobilised ligand | 1 µM | 100%
N[C@@H]1CCN(c2nccc(-c3cnn4ncccc34)n2)C1 | ABL1 F317L | binding | 1 µM | 100%
O=C(c1ccc(Nc2ncc(Cl)c(-c3ccc(Cl)s3)n2)cc1)N1CCC(N2CCCC2)CC1 | ABL1 Q252H phosphorylated | binding, competition with immobilised ligand | 1 µM | 4.2%
Nc1cnc(N2CCc3cc(S(=O)(=O)Nc4c(F)cc(Cl)cc4F)cc(N4CCCC4=O)c32)nc1 | ABL1 F317L phosphorylated | cell-free assay, competition with immobilised ligand | 1 µM | 78%
CN(CCCC(F)(F)F)c1nccc(-c2cnn3ncccc23)n1 | Tyrosine-protein kinase ABL1 (ABL1, Homo sapiens, UniProt P00519, F317I) | binding | 1 µM | 100%
Cc1cnc(Nc2ccc(C(=O)N3CCC(N4CCCC4)CC3)cc2)nc1-c1cc2ccccc2s1 | ABL1 F317L phosphorylated | binding, competition with immobilised ligand | 1 µM | 21%
CN([C@@H]1CCc2c(CC(=O)O)c3cc(S(C)(=O)=O)ccc3n2C1)S(=O)(=O)c1ccc(F)cc1 | Tyrosine-protein kinase ABL1, phosphorylated (ABL1, Homo sapiens, UniProt P00519, H396P) | cell-free assay, competition with immobilised ligand | 1 µM | 78%
C[C@@H](c1ccc(-n2cnc3c(N)ncnc32)cc1)N1CCc2nn(C)c(Cc3ccccc3)c2C1=O | ABL1 F317L non-phosphorylated | binding, competition with immobilised ligand | 0.1 µM | 16%
COc1cnc(Nc2cccc(S(N)(=O)=O)c2)nc1N1CCN(c2ccccc2)C(=O)C1 | ABL1 F317L non-phosphorylated | binding, competition with immobilised ligand | 1 µM | 90%
O=C(NCCCN1CCOCC1)c1ccc(Nc2ncc(Cl)c(-c3ccc(Cl)s3)n2)cc1 | ABL1 Q252H phosphorylated | binding, competition with immobilised ligand | 1 µM | 29%
Nc1ncc2c(n1)-c1c([nH]c3ccc(C#CC4CC4)cc13)CCCC2 | ABL1 E255K phosphorylated | binding, competition with immobilised ligand | 1 µM | 100%
O=C(Nc1cnc(Oc2ccc(F)cc2)nc1)N1CCc2ncccc2[C@@H]1c1ccc(F)cc1 | Tyrosine-protein kinase ABL1, phosphorylated (ABL1, Homo sapiens, UniProt P00519) | cell-free assay, competition with immobilised ligand | 1 µM | 94%
CCN1CCN(Cc2ccc(C(=O)Nc3ccc(C)c(Oc4ccc5c(c4)CC(=O)N5)c3)cc2C(F)(F)F)CC1 | Tyrosine-protein kinase ABL1, non-phosphorylated (ABL1, Homo sapiens, UniProt P00519) | binding, competition with immobilised ligand | 1 µM | 2.1%
O=S(=O)(NC1CCC(c2cc(F)ccc2F)(S(=O)(=O)c2ccc(Cl)cc2)CC1)C(F)(F)F (stereo not shown) | Tyrosine-protein kinase ABL1, non-phosphorylated (ABL1, Homo sapiens, UniProt P00519, H396P) | cell-free assay, competition with immobilised ligand | 1 µM | 100%
O=C(c1ccc(Nc2ncc(Cl)c(-c3cc4ccccc4s3)n2)cc1)N1CCC(N2CCCC2)CC1 | Tyrosine-protein kinase ABL1, non-phosphorylated (ABL1, Homo sapiens, UniProt P00519, F317I) | binding, competition with immobilised ligand | 1 µM | 74%
O=C(Nc1c[nH]nc1C(=O)NC1CCNCC1)c1cc(F)cc(F)c1 | ABL1 F317L phosphorylated | binding, competition with immobilised ligand | 1 µM | 100%
O=C(NCc1ncc(C(F)(F)F)cc1Cl)c1ccc2c(c1)C1(CCS(=O)(=O)CC1)[C@@H](C1CC1)N2S(=O)(=O)c1ccc(F)cc1 | ABL1 Q252H non-phosphorylated | cell-free assay, competition with immobilised ligand | 1 µM | 100%
COc1ncc2cc3ccccc3nc2c1C#N | ABL1 E255K phosphorylated | cell-free assay, competition with immobilised ligand | 5 µM | 100%
c1cncc(-c2cccc(Nc3nccc(NC4CCCCC4)n3)c2)c1 | ABL1 F317I phosphorylated | binding, competition with immobilised ligand | 10 µM | 100%
CNC(=O)[C@@H]1CC[C@@H](n2c(-c3ccc4cnccc4c3)nc3ccc(C(=O)NCc4cccc(C(N)=O)c4)cc32)C1 | ABL1 E255K phosphorylated | binding, competition with immobilised ligand | 1 µM | 100%
O=C(N1CCS(=O)(=O)CC1)N1C[C@H](c2ccc(OC(F)(F)F)cc2)C[C@H](c2nc(C3CC3)no2)C1 | Tyrosine-protein kinase ABL1, non-phosphorylated (ABL1, Homo sapiens, UniProt P00519, T315I) | cell-free assay, competition with immobilised ligand | 1 µM | 92%
O=C(c1ccc(Nc2nccc(-c3cc4ccccc4s3)n2)cc1)N1CCC(N2CCCC2)CC1 | ABL1 T315I phosphorylated | binding, competition with immobilised ligand | 1 µM | 14%
Cc1nccc(COC(=O)N2C[C@@H]3[C@@H](CNC(=O)c4ccc5[nH]nnc5c4)[C@@H]3C2)n1 | Tyrosine-protein kinase ABL1, phosphorylated (ABL1, Homo sapiens, UniProt P00519, M351T) | cell-free assay, competition with immobilised ligand | 1 µM | 95%
COc1cnc(Nc2cccc(S(N)(=O)=O)c2)nc1N1CCN(c2ccccc2)CC1 | ABL1 T315I phosphorylated | binding, competition with immobilised ligand | 1 µM | 88%
